ChEMBL document CHEMBL1649151, “Urinary bactericidal activity of Doripenem versus that of levofloxacin in patients with complicated urinary tract infections or pyelonephritis” (Antimicrob Agents Chemother, 2009)
≈ marks a conversion by molar mass, not a printed value.

Tests used:
Escherichia coli [1] = test: Antimicrobial activity against Escherichia coli 1821385 B-C isolated from patient with pyelonephritis assessed as >3-log reduction in urinary bacterial titer after 20 hrs; assay type: functional, Urine
Procedure, shortened: (§1)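 Urine was collected on day 3 of i.v. therapy (steady state) over 4-h intervals from infusion start (0–4 to 20–24 h), stored at –80°C and sterile filtered. It was serially diluted twofold (1:0 up to 1:131,072) in the patient's own pre-dose drug-free urine. Microdilution used a final inoculum of 1.0 x 10^6 to 9.5 x 10^6 CFU/ml, incubated 18 h at 37°C in air. 10 µl was subcultured onto 5% blood Columbia agar for 24 h at 37°C. The bactericidal endpoint was >99.9% (>3-log) kill, reported as a reciprocal titer.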

Escherichia coli [2] = test: Antimicrobial activity against Escherichia coli 2062717 B-P isolated from patient with pyelonephritis assessed as >3-log reduction in urinary bacterial titer after 16 hrs; assay type: functional, Urine
Procedure, shortened: (§2)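 Patient urine was collected on day 3 of i.v. therapy (steady state) over 4-h intervals after infusion start, stored at –80°C, and sterile filtered. It was twofold serially diluted (1:0 to 1:131,072) in the patient's own pre-dose drug-free urine, inoculated to 1.0 x 10^6–9.5 x 10^6 CFU/ml, and incubated for 18 h at 37°C. Subcultures were grown on blood agar for 24 h. The UBT is the reciprocal of the highest dilution giving >99.9% kill.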

Enterococcus faecalis [3] = test: Antimicrobial activity against Enterococcus faecalis 2215770 B-T isolated from patient with pyelonephritis assessed as >3-log reduction in urinary bacterial titer after 12 hrs; assay type: functional, Urine
Procedure, shortened: (§3)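 Urine was collected before dosing and on day 3 of i.v. therapy (steady state), in 4-h intervals from infusion start (0–4 to 20–24 h), stored at −80°C and sterile filtered. It was serially diluted twofold (1:0 to 1:131,072) in the patient's drug-free pre-dose urine. Microdilution used an inoculum of 1.0 x 10^6–9.5 x 10^6 CFU/ml, incubated 18 h at 37°C, then subcultured 24 h on blood agar. The endpoint was >99.9% kill, reported as reciprocal titer.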

Escherichia coli [4] = test: Antimicrobial activity against Escherichia coli 1949825 B-K isolated from patient with pyelonephritis assessed as >3-log reduction in urinary bacterial titer after 12 hrs; assay type: functional, Urine; procedure, shortened: as §2
Escherichia coli [5] = test: Antimicrobial activity against Escherichia coli 1889645 B-I isolated from patient with pyelonephritis assessed as >3-log reduction in urinary bacterial titer after 12 hrs; assay type: functional, Urine; procedure, shortened: as §1
Pseudomonas aeruginosa [6] = test: Antimicrobial activity against Pseudomonas aeruginosa 2062713 B-Q isolated from patient with pyelonephritis by Etest; assay type: functional
Escherichia coli [7] = test: Antimicrobial activity against Escherichia coli 1949826 B-L isolated from patient with pyelonephritis by Etest; assay type: functional
Escherichia coli [8] = test: Antimicrobial activity against Escherichia coli 1821385 B-C isolated from patient with pyelonephritis by Etest; assay type: functional
Escherichia coli [9] = test: Antimicrobial activity against Escherichia coli 1780063 B-A isolated from patient with pyelonephritis by Etest; assay type: functional
Escherichia coli [10] = test: Antimicrobial activity against Escherichia coli 1949825 B-K isolated from patient with pyelonephritis assessed as >3-log reduction in urinary bacterial titer after 8 hrs; assay type: functional, Urine; procedure, shortened: as §2
Escherichia coli [11] = test: Antimicrobial activity against Escherichia coli 1889646 B-F isolated from patient with pyelonephritis assessed as >3-log reduction in urinary bacterial titer after 4 hrs; assay type: functional, Urine; procedure, shortened: as §1
Escherichia coli [12] = test: Antimicrobial activity against Escherichia coli 1780063 B-A isolated from patient with pyelonephritis assessed as >3-log reduction in urinary bacterial titer after 4 hrs; assay type: functional, Urine; procedure, shortened: as §3
[13] = T>MIC in Pseudomonas aeruginosa infected in thigh of neutropenic mouse at 500 mg/kg, iv administered every 8 hrs; assay type: functional
[14] = system: Staphylococcus haemolyticus; test: Antimicrobial activity against Staphylococcus haemolyticus 1949819 B-M isolated from patient with pyelonephritis assessed as >3-log reduction in urinary bacterial titer after 24 hrs; assay type: functional, Urine
Escherichia coli [15] = test: Antimicrobial activity against Escherichia coli 1949826 B-L isolated from patient with pyelonephritis assessed as >3-log reduction in urinary bacterial titer after 20 hrs; assay type: functional, Urine; procedure, shortened: as §2
Escherichia coli [16] = test: Antimicrobial activity against Escherichia coli 1889647 B-H isolated from patient with pyelonephritis assessed as >3-log reduction in urinary bacterial titer after 20 hrs; assay type: functional, Urine; procedure, shortened: as §1
Enterococcus faecalis [17] = test: Antimicrobial activity against Enterococcus faecalis 2215767-10 B-S isolated from patient with pyelonephritis assessed as >3-log reduction in urinary bacterial titer after 20 hrs; assay type: functional, Urine; procedure, shortened: as §3
Escherichia coli [18] = test: Antimicrobial activity against Escherichia coli 1821386 B-D isolated from patient with pyelonephritis assessed as >3-log reduction in urinary bacterial titer after 16 hrs; assay type: functional, Urine; procedure, shortened: as §1
[19] = system: Staphylococcus epidermidis; test: Antimicrobial activity against Staphylococcus epidermidis 2297262-9 B-V isolated from patient with pyelonephritis assessed as >3-log reduction in urinary bacterial titer after 16 hrs; assay type: functional, Urine
Enterococcus faecalis [20] = test: Antimicrobial activity against Enterococcus faecalis 2297262-10 B-V isolated from patient with pyelonephritis assessed as >3-log reduction in urinary bacterial titer after 16 hrs; assay type: functional, Urine; procedure, shortened: as §3
[21] = system: Staphylococcus epidermidis; test: Antimicrobial activity against Staphylococcus epidermidis 1949822 B-J isolated from patient with pyelonephritis assessed as >3-log reduction in urinary bacterial titer after 12 hrs; assay type: functional, Urine
Staphylococcus aureus [22] = test: Antimicrobial activity against Staphylococcus aureus 1889640 A-Z isolated from patient with pyelonephritis by Etest; assay type: functional
Pseudomonas aeruginosa [23] = test: Antimicrobial activity against Pseudomonas aeruginosa 1821383 B-E isolated from patient with pyelonephritis by Etest; assay type: functional
Escherichia coli [24] = test: Antimicrobial activity against Escherichia coli 1780064 A-X isolated from patient with pyelonephritis by Etest; assay type: functional
Escherichia coli [25] = test: Antimicrobial activity against Escherichia coli 1655646 A-Y isolated from patient with pyelonephritis by Etest; assay type: functional
Staphylococcus aureus [26] = test: Antimicrobial activity against Staphylococcus aureus 2215767-9 B-S isolated from patient with pyelonephritis by Etest; assay type: functional
[27] = system: Staphylococcus epidermidis; test: Antimicrobial activity against Staphylococcus epidermidis 2297262-9 B-V isolated from patient with pyelonephritis assessed as >3-log reduction in urinary bacterial titer after 12 hrs; assay type: functional, Urine
Staphylococcus aureus [28] = test: Antimicrobial activity against Staphylococcus aureus 1889640 A-Z isolated from patient with pyelonephritis assessed as >3-log reduction in urinary bacterial titer after 8 hrs; assay type: functional, Urine
Serratia marcescens [29] = test: Antimicrobial activity against Serratia marcescens 2297260 B-U isolated from patient with pyelonephritis assessed as >3-log reduction in urinary bacterial titer after 8 hrs; assay type: functional, Urine
Escherichia coli [30] = test: Antimicrobial activity against Escherichia coli 2062716 B-R isolated from patient with pyelonephritis assessed as >3-log reduction in urinary bacterial titer after 8 hrs; assay type: functional, Urine; procedure, shortened: as §2
Escherichia coli [31] = test: Antimicrobial activity against Escherichia coli 1821386 B-D isolated from patient with pyelonephritis assessed as >3-log reduction in urinary bacterial titer after 8 hrs; assay type: functional, Urine; procedure, shortened: as §1
Enterococcus faecalis [32] = test: Antimicrobial activity against Enterococcus faecalis 2215767-10 B-S isolated from patient with pyelonephritis assessed as >3-log reduction in urinary bacterial titer after 24 hrs; assay type: functional, Urine; procedure, shortened: as §3
[33] = system: Staphylococcus epidermidis; test: Antimicrobial activity against Staphylococcus epidermidis 1949822 B-J isolated from patient with pyelonephritis assessed as >3-log reduction in urinary bacterial titer after 20 hrs; assay type: functional, Urine
Serratia marcescens [34] = test: Antimicrobial activity against Serratia marcescens 2297260 B-U isolated from patient with pyelonephritis assessed as >3-log reduction in urinary bacterial titer after 20 hrs; assay type: functional, Urine
Escherichia coli [35] = test: Antimicrobial activity against Escherichia coli 2062716 B-R isolated from patient with pyelonephritis assessed as >3-log reduction in urinary bacterial titer after 20 hrs; assay type: functional, Urine; procedure, shortened: as §2

Compound: C[C@@H](O)[C@H]1C(=O)N2C(C(=O)O)=C(S[C@@H]3CN[C@H](CNS(N)(=O)=O)C3)[C@H](C)[C@H]12 [DORIPENEM]
- urinary bactericidal titer (Escherichia coli [1]): 8192 reciprocal titer
- urinary bactericidal titer (Escherichia coli [2]): 512 reciprocal titer
- urinary bactericidal titer (Enterococcus faecalis [3]): 1024 reciprocal titer
- urinary bactericidal titer (Escherichia coli [4]): 8192 reciprocal titer
- urinary bactericidal titer (Escherichia coli [5]): 131000 reciprocal titer
- MIC (Pseudomonas aeruginosa [6]): 0.5 µg/mL (≈ 1.19 µM)
- MIC (Escherichia coli [7]): 0.03 µg/mL (≈ 0.0713 µM)
- MIC (Escherichia coli [8]): 0.03 µg/mL (≈ 0.0713 µM)
- MIC (Escherichia coli [9]): 0.03 µg/mL (≈ 0.0713 µM)
- urinary bactericidal titer (Escherichia coli [10]): 4096 reciprocal titer
- urinary bactericidal titer (Escherichia coli [11]): 65500 reciprocal titer
- urinary bactericidal titer (Escherichia coli [12]): 4096 reciprocal titer
- fT>MIC [13]: 20%
- urinary bactericidal titer [14]: 128 reciprocal titer
- urinary bactericidal titer (Escherichia coli [15]): 65500 reciprocal titer

Compound: C[C@H]1COc2c(N3CCN(C)CC3)c(F)cc3c(=O)c(C(=O)O)cn1c23.C[C@H]1COc2c(N3CCN(C)CC3)c(F)cc3c(=O)c(C(=O)O)cn1c23.O [LEVOFLOXACIN]
- urinary bactericidal titer (Escherichia coli [16]): 512 reciprocal titer
- Time (Enterococcus faecalis [17]): 0 h
- urinary bactericidal titer (Escherichia coli [18]): 4096 reciprocal titer
- urinary bactericidal titer [19]: 2 reciprocal titer
- urinary bactericidal titer (Enterococcus faecalis [20]): 0 reciprocal titer
- urinary bactericidal titer [21]: 2 reciprocal titer
- MIC (Staphylococcus aureus [22]): 0.06 µg/mL
- MIC (Pseudomonas aeruginosa [23]): 0.25 µg/mL
- MIC (Escherichia coli [24]): 0.047 µg/mL
- MIC (Escherichia coli [25]): 0.047 µg/mL
- MIC (Staphylococcus aureus [26]): > 32 µg/mL
- urinary bactericidal titer [27]: 4 reciprocal titer
- urinary bactericidal titer (Staphylococcus aureus [28]): 128 reciprocal titer
- urinary bactericidal titer (Serratia marcescens [29]): 256 reciprocal titer
- urinary bactericidal titer (Escherichia coli [30]): 512 reciprocal titer
- urinary bactericidal titer (Escherichia coli [31]): 8192 reciprocal titer
- Time (Enterococcus faecalis [32]): 0 h
- urinary bactericidal titer [33]: 2 reciprocal titer
- urinary bactericidal titer (Serratia marcescens [34]): 32 reciprocal titer
- urinary bactericidal titer (Escherichia coli [35]): 128 reciprocal titer
